The source of these data is ChEMBL document CHEMBL3593162, “Novel 9-Alkyl- and 9-Alkylidene-Substituted 1α,25-Dihydroxyvitamin D3 Analogues: Synthesis and Biological Examinations” (J Med Chem, 2015).

Assay [1] deals with Rattus norvegicus. Kind of assay: Induction of intestinal calcium transport in Sprague-Dawley rat assessed as ratio of serosal calcium to mucosal calcium level at 35100 pmol, ip administered 4 doses at 24 hrs interval measured 24 hrs post last dose by everted gut sac method (reference value: 4.3). Type of assay: functional.
Assay [2] is described as follows: Induction of transcriptional activity in rat ROS 17/2.8 cells after 16 hrs by 24-hydroxylase luciferase reporter gene assay. In kind it is functional. The conditions noted are these: for EC50: Rattus norvegicus, 16 h, read-out: ED50 (the source's name). The method in brief:
(§1)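 ROS 17/2.8 cells stably transfected with 24-hydroxylase promoter–luciferase reporter, dosed over a range of concentrations. Harvested 16 h after dosing; luciferase read on a luminometer. ED50 is the concentration raising luciferase activity by 50%, from dose-response curves. Ratio = ED50 of 1α,25-(OH)2D3 / ED50 of analogue.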

Assay [3] has as its system Rattus norvegicus. Kind of assay: Induction of bone calcium mobilization into serum of Sprague-Dawley rat assessed as total serum calcium level at 35100 pmol, ip administered 4 doses at 24 hrs interval measured 24 hrs post last dose (reference value: 4.5 mg/dL). Type of assay: functional. The method in brief:
(§2)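 Group-housed rats on Diet 11 (0.47% Ca) + AEK oil for 1 week, then 0.02% Ca for 3 weeks, then 0.47% Ca for 1 week, then 2 weeks on 0.02% Ca. Dosing in the final week: four ip doses about 24 h apart. Blood taken from the severed neck 24 h after the last dose; serum calcium measured as the bone calcium mobilization index.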

Assay [4] in a line: Potency index, ratio of 1alpha,25-(OH)2D3 ED50 to compound ED50 for induction of transcriptional activity in rat ROS 17/2.8 cells. In kind it is functional. The method in brief:
as §1

The subject of assay [5] is Rattus norvegicus. As to the kind of experiment: Induction of bone calcium mobilization into serum of Sprague-Dawley rat assessed as total serum calcium level at 7020 pmol, ip administered 4 doses at 24 hrs interval measured 24 hrs post last dose (reference value: 4.5 mg/dL). In kind it is functional. The method in brief:
as §2

The subject of assay [6] is HL-60. Kind of assay: Induction of differentiation of human HL60 promyelocytes to monocytes after 4 days by nitro blue tetrazolium reduction assay. In kind it is functional. Particulars: for EC50: Homo sapiens, HL-60, 96 h, read-out: ED50 (the source's name). The method in brief: (§3)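 HL-60 cells grown in RPMI-1640 with 10% FBS at 37 °C, 5% CO2, plated at 1.2 × 10^5 cells/plate. Dosed in duplicate 18 h after plating (final ethanol <0.2%). After 4 days, NBT reduction read by counting 200 cells for formazan deposits. ED50 is the concentration giving 50% maturation, from dose-response curves; repeated 2 to 3 times, mean reported. Ratio = ED50 of 1α,25-(OH)2D3 / ED50 of analogue.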

Assay [7] concerns Rattus norvegicus. As to the kind of experiment: Induction of intestinal calcium transport in Sprague-Dawley rat assessed as ratio of serosal calcium to mucosal calcium level at 7020 pmol, ip administered 4 doses at 24 hrs interval measured 24 hrs post last dose by everted gut sac method (reference value: 4.3). Type of assay: functional.
Assay [8] deals with T1, Vitamin D3 receptor (Rattus norvegicus) (UniProt P13053).
T1 sequence (whole entry): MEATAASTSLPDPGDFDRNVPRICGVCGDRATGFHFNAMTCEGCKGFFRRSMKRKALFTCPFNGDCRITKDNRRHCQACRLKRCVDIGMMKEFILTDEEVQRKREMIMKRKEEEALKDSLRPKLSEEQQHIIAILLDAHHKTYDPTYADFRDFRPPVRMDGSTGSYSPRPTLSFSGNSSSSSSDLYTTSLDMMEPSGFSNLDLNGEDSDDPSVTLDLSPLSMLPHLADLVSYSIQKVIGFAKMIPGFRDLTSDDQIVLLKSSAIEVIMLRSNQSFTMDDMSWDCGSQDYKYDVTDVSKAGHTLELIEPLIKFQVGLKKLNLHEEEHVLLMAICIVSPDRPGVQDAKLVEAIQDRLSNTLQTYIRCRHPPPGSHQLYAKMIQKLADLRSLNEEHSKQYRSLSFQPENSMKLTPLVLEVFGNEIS
Kind of assay: Potency index, ratio of 1alpha,25-(OH)2D3 Ki to compound Ki for full length recombinant rat vitamin D receptor.

The test system of assay [9] is HL-60. Kind of assay: Potency index, ratio of 1alpha,25-(OH)2D3 ED50 to compound ED50 for induction of differentiation of human HL60 promyelocytes to monocytes. Type of assay: functional. The method in brief: as §3
The next assay addresses T2, Vitamin D3 receptor (Rattus norvegicus, UniProt P13053).
T2 sequence (P13053 whole entry): T1 sequence (whole entry)
Kind of assay: Displacement of [3H]-1alpha25-(OH)2D3 from full length recombinant rat vitamin D receptor by scintillation counting analysis. The method in brief:
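[3H]-1α,25(OH)2D3 at 1 nM final plus unlabeled ligand (ethanol ≤10%), incubated overnight on ice. Bound ligand captured on hydroxylapatite, washed with Tris–EDTA/0.5% Triton X-100, scintillation counted. Ki from dose-response curves using Kd 0.2 nM; duplicates on two to three occasions.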
On the technique in general: Loss of bound radioactivity is the signal in a displacement assay; it reports binding, not function.

For assay [10], the system named is Rattus norvegicus. Kind of assay: Induction of intestinal calcium transport in Sprague-Dawley rat assessed as ratio of serosal calcium to mucosal calcium level at 780 pmol, ip administered 4 doses at 24 hrs interval measured 24 hrs post last dose by everted gut sac method (reference value: 4.1). In kind it is functional.
In assay [11] the test system is Rattus norvegicus. Kind of assay: Induction of intestinal calcium transport in Sprague-Dawley rat assessed as ratio of serosal calcium to mucosal calcium level at 35100 pmol, ip administered 4 doses at 24 hrs interval measured 24 hrs post last dose by everted gut sac method (reference value: 4.1). In kind it is functional.
Assay [12] deals with Rattus norvegicus. Kind of assay: Induction of bone calcium mobilization into serum of Sprague-Dawley rat assessed as serum calcium level at 780 pmol, ip administered 4 doses at 24 hrs interval measured 24 hrs post last dose (reference value: 4.9 mg/dL). In kind it is functional. The method in brief:
as §2

Assay [13] has as its system Rattus norvegicus. As to the kind of experiment: Induction of intestinal calcium transport in Sprague-Dawley rat assessed as ratio of serosal calcium to mucosal calcium level at 7020 pmol, ip administered 4 doses at 24 hrs interval measured 24 hrs post last dose by everted gut sac method (reference value: 4.1). In kind it is functional.
In assay [14] the test system is Rattus norvegicus. Kind of assay: Induction of bone calcium mobilization into serum of Sprague-Dawley rat assessed as serum calcium level at 35100 pmol, ip administered 4 doses at 24 hrs interval measured 24 hrs post last dose (reference value: 4.9 mg/dL). In kind it is functional. The method in brief:
as §2

Assay [15] relates to Rattus norvegicus. Kind of assay: Induction of bone calcium mobilization into serum of Sprague-Dawley rat assessed as serum calcium level at 7020 pmol, ip administered 4 doses at 24 hrs interval measured 24 hrs post last dose (reference value: 4.9 mg/dL). Type of assay: functional. The method in brief:
as §2

In assay [16] the test system is Rattus norvegicus. As to the kind of experiment: Induction of bone calcium mobilization into serum of Sprague-Dawley rat assessed as serum calcium level at 87 pmol, ip administered 4 doses at 24 hrs interval measured 24 hrs post last dose (reference value: 4.9 mg/dL). Type of assay: functional. The method in brief: as §2
Assay [17] relates to Rattus norvegicus. As to the kind of experiment: Induction of bone calcium mobilization into serum of Sprague-Dawley rat assessed as total serum calcium level at 260 pmol, ip administered 4 doses at 24 hrs interval measured 24 hrs post last dose (reference value: 4.5 mg/dL). Type of assay: functional. The method in brief:
as §2

The test system of assay [18] is Rattus norvegicus. As to the kind of experiment: Induction of bone calcium mobilization into serum of Sprague-Dawley rat assessed as total serum calcium level at 105300 pmol, ip administered 4 doses at 24 hrs interval measured 24 hrs post last dose (reference value: 4.5 mg/dL). Type of assay: functional. The method in brief: as §2
For assay [19], the system named is Rattus norvegicus. Kind of assay: Induction of intestinal calcium transport in Sprague-Dawley rat assessed as ratio of serosal calcium to mucosal calcium level at 105300 pmol, ip administered 4 doses at 24 hrs interval measured 24 hrs post last dose by everted gut sac method (reference value: 4.3). Type of assay: functional.

The term Ki denotes a measure of affinity in units of concentration, obtained from inhibition or displacement. In the case of `C=C1/C(=C\C=C2/[C@H](C)CC[C@]3(C)[C@@H]([C@H](C)CCCC(C)(C)O)CC[C@@H]23)C[C@@H](O)C[C@@H]1O`, the figures for the Ratio with Rattus norvegicus [1] and in the assay with Rattus norvegicus [7] were 6.2 and 7.9, respectively. Besides, the figures for the ED50 (in assay [2]; with HL-60 [6]) were 5 ×10⁻⁸ M and 5 ×10⁻⁶ M, respectively. The Activity in the assay on Rattus norvegicus [3] was determined as 4.6 mg/dL; with Rattus norvegicus [5], 4.3 mg/dL. The “Ratio ED50” value is given as 0.006 in [4] and 0.0001 in the assay on HL-60 [9]. Besides, in assay [8], the Ratio Ki is 0.005. For the same molecule, the Ki on Vitamin D3 receptor amounted to 20 nM.

As for `C=C1CC[C@]2(C)[C@@H]([C@H](C)CCCC(C)(C)O)CC[C@H]2/C1=C/C=C1C[C@@H](O)C[C@H](O)C1`, the Ratio is 4.6 in the assay on Rattus norvegicus [1] and 5.3 in the assay with Rattus norvegicus [7]. In addition, the ED50 in assay [2] is listed as 5 ×10⁻⁸ M. For the same molecule, the Activity in the assay with Rattus norvegicus [3] amounted to 4.4 mg/dL; with Rattus norvegicus [5] it was 4.3 mg/dL. Moreover, the entries for the “Ratio ED50” value (in assay [4]; with HL-60 [9]) were 0.006 and 0.002, respectively. Also, in the assay with HL-60 [6], the EC50 was 1000 nM. In addition, the Ratio Ki in assay [8] was 0.005. In addition, the Ki at Vitamin D3 receptor amounted to 20 nM.

`C=C1CC[C@]2(C)[C@@H]([C@H](C)CCCC(C)(C)O)CC[C@H]2/C1=C/C=C1/C[C@@H](O)C[C@H](O)[C@H]1C`: the figures for the EC50 (in assay [2]; with HL-60 [6]) were 1000 nM and 10000 nM, respectively. The “Ratio ED50” value (in [4]; in the assay on HL-60 [9]) was 0.0001 throughout. Besides, the Ratio Ki in assay [8] is below 1e-05. In addition, the Ki on Vitamin D3 receptor was above 10000 nM.

Consider `C[C@H](CCCC(C)(C)O)[C@H]1CC[C@H]2/C(=C/C=C3C[C@@H](O)C[C@H](O)C3)[C@@H](C)CC[C@]12C`, for which the Ratio is on record as 5 with Rattus norvegicus [10], 8.8 in the assay with Rattus norvegicus [11] and 10.1 in the assay with Rattus norvegicus [13]. The ED50 stood at 3 ×10⁻¹⁰ M in assay [2] and 9 ×10⁻⁹ M in the assay on HL-60 [6]. Further, the “Ratio ED50” value was determined as 1 in [4] and 0.2 with HL-60 [9]. In addition, the Activity with Rattus norvegicus [12] was 4.8 mg/dL; in the assay on Rattus norvegicus [14], 5.4 mg/dL; in the assay with Rattus norvegicus [15], 4.5 mg/dL. In addition, the Ratio Ki in assay [8] came to 0.5. For the same molecule, the Ki at Vitamin D3 receptor was found to be 0.2 nM.

`C=C1/C(=C\C=C2/CCC[C@]3(C)[C@@H]([C@H](C)CCCC(C)(C)O)CC[C@@H]23)C[C@@H](O)C[C@@H]1O` [CALCITRIOL]: the Activity stood at 6.2 mg/dL in the assay with Rattus norvegicus [16], 7.3 mg/dL with Rattus norvegicus [12] and 5.6 mg/dL with Rattus norvegicus [17]. For the same molecule, the ED50 is recorded as 3 ×10⁻¹⁰ M in assay [2] and 2 ×10⁻⁹ M in the assay with HL-60 [6].

In assay [2], `C=C1CC[C@]2(C)[C@@H]([C@H](C)CCCC(C)(C)O)CC[C@H]2/C1=C/C=C1/C[C@@H](O)C[C@H](O)[C@@H]1C` displayed an ED50 of 9 ×10⁻⁸ M. The “Ratio ED50” value in [4] is on record as 0.003; in the assay on HL-60 [9] it was 0.0001. In the assay with HL-60 [6], the EC50 stood at 10000 nM. Also, in [8], the Ratio Ki was below 1e-05. At Vitamin D3 receptor, the Ki is above 10000 nM.

Turning to `C/C=C1\CC[C@]2(C)[C@@H]([C@H](C)CCCC(C)(C)O)CC[C@H]2\C1=C\C=C1C[C@@H](O)C[C@H](O)C1`, the EC50 in assay [2] was found to be 1000 nM; with HL-60 [6], 10000 nM. Further, the Activity in the assay on Rattus norvegicus [18] is 4.5 mg/dL; in the assay on Rattus norvegicus [5], 4.6 mg/dL. Besides, the “Ratio ED50” value (in assay [4]; in the assay with HL-60 [9]) was 0.0001 throughout. Moreover, the Ratio in the assay with Rattus norvegicus [19] is given as 7.3; in the assay with Rattus norvegicus [7], 6.6. Besides, the Ratio Ki in assay [8] was below 1e-05. In addition, the Ki at Vitamin D3 receptor is above 10000 nM.
